{
  "source": "ChEMBL document CHEMBL4406834",
  "about": "“Phenylthiazoles with nitrogenous side chain: An approach to overcome molecular obesity” (Eur J Med Chem, 2019)",
  "key": {"[1]": {"tested_on": "Staphylococcus aureus", "assay": "Antibiofilm activity against methicillin resistant Staphylococcus aureus NRS384 USA300 assessed as disruption of preformed biofilm at 4 x MIC incubated for 24 hrs by crystal violet staining based spectrophotometric analysis relative to control", "assay_type": "functional", "in_short": "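MRSA USA300 overnight culture diluted 1:100 in tryptic soy broth + 1% glucose. Biofilm formed for 24 h at 37 °C. Planktonic cells removed, then compounds added at 256 to 2 µg/mL in TSB for 24 h at 37 °C. Wells washed with PBS, stained with 0.1% crystal violet for 30 min, destained with ethanol, read at OD595. Percent eradication relative to DMSO; unpaired t test.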"}, "[2]": {"tested_on": "Enterococcus faecium", "assay": "Bactericidal activity against vancomycin-resistant Enterococcus faecium ATCC 700221 incubated for 18 to 20 hrs followed by replating on tryptic soy agar plate and further incubated for 18 to 24 hrs by CLSI-based broth microdilution assay", "assay_type": "functional", "in_short": "(§1)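 MBC: after the broth microdilution MIC (CAMHB, ~5 × 10^5 CFU/mL, 37 °C, 18-20 h), 4 µL from wells without growth plated onto tryptic soy agar. Plates incubated 37 °C for 18-20 h. MBC is the lowest concentration giving 99.9% reduction in growth.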"}, "[3]": {"tested_on": "Enterococcus faecalis", "assay": "Antibacterial activity against vancomycin-resistant Enterococcus faecalis ATCC 51299 after 18 to 20 hrs by CLSI-based broth microdilution assay", "assay_type": "functional", "in_short": "(§2)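 Broth microdilution per CLSI. Strains grown aerobically overnight on tryptone soy agar at 37 °C, adjusted to 0.5 McFarland, then diluted in cation-adjusted Mueller-Hinton broth to about 5 × 10^5 CFU/mL. Compounds (10 mg/mL DMSO stocks) serially diluted. Incubated aerobically at 37 °C for 18-20 h. MIC is the lowest concentration with no visible growth.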"}, "[4]": {"tested_on": "Staphylococcus aureus", "assay": "Bactericidal activity against vancomycin-resistant Staphylococcus aureus 10 incubated for 18 to 20 hrs followed by replating on tryptic soy agar plate and further incubated for 18 to 24 hrs by CLSI-based broth microdilution assay", "assay_type": "functional", "in_short": "as §1"}, "[5]": {"tested_on": "Staphylococcus aureus", "assay": "Bactericidal activity against methicilline-resistant Staphylococcus aureus NRS386 USA700 incubated for 18 to 20 hrs followed by replating on tryptic soy agar plate and further incubated for 18 to 24 hrs by CLSI-based broth microdilution assay", "assay_type": "functional", "in_short": "as §1"}, "[6]": {"tested_on": "Staphylococcus aureus", "assay": "Bactericidal activity against Staphylococcus aureus ATCC BAA42 incubated for 18 to 20 hrs followed by replating on tryptic soy agar plate and further incubated for 18 to 24 hrs by CLSI-based broth microdilution assay", "assay_type": "functional", "in_short": "as §1"}, "[7]": {"tested_on": "Staphylococcus aureus", "assay": "Antibacterial activity against methicilline-resistant Staphylococcus aureus NRS384 USA300 after 18 to 20 hrs by CLSI-based broth microdilution assay", "assay_type": "functional", "in_short": "as §2"}, "[8]": {"tested_on": "Staphylococcus aureus", "assay": "Antibacterial activity against methicilline-sensitive Staphylococcus aureus ATCC 6538 after 18 to 20 hrs by CLSI-based broth microdilution assay", "assay_type": "functional", "in_short": "as §2"}, "[9]": {"tested_on": "Staphylococcus aureus", "assay": "Antibacterial activity against Staphylococcus aureus ATCC BAA42 after 18 to 20 hrs by CLSI-based broth microdilution assay", "assay_type": "functional", "in_short": "as §2"}, "[10]": {"tested_on": "HaCaT", "assay": "Cytotoxicity against human HaCaT cells up to 32 ug/ml after 2 hrs by MTS assay", "assay_type": "cell-based"}, "[11]": {"tested_on": "Caco-2", "assay": "Cytotoxicity against human Caco2 cells up to 32 ug/ml after 2 hrs by MTS assay", "assay_type": "cell-based", "details": "caco-2, 2 h"}, "[12]": {"tested_on": "Escherichia coli", "assay": "Antibacterial activity against Escherichia coli BW25113", "assay_type": "functional"}, "[13]": {"tested_on": "Escherichia coli", "assay": "Antibacterial activity against Escherichia coli ATCC 25922", "assay_type": "functional"}, "[14]": {"tested_on": "Pseudomonas aeruginosa", "assay": "Antibacterial activity against Pseudomonas aeruginosa ATCC 15442", "assay_type": "functional"}, "[15]": {"tested_on": "Acinetobacter baumannii", "assay": "Bactericidal activity against Acinetobacter baumannii ATCC 19606", "assay_type": "functional", "details": "ATCC 19606 = CIP 70.34 = JCM 6841"}, "[16]": {"tested_on": "Escherichia coli", "assay": "Bactericidal activity against TolC-deficient Escherichia coli JW55031", "assay_type": "functional"}, "[17]": {"tested_on": "Pseudomonas aeruginosa", "assay": "Bactericidal activity against Pseudomonas aeruginosa ATCC 27853", "assay_type": "functional"}, "[18]": {"tested_on": "Pseudomonas aeruginosa", "assay": "Bactericidal activity against Pseudomonas aeruginosa ATCC 15442", "assay_type": "functional"}, "[19]": {"tested_on": "Staphylococcus aureus", "assay": "(§3) Antibacterial activity against intracellular methicillin resistant Staphylococcus aureus USA400 infected in mouse J774 cells assessed as reduction in intracellular bacterial cells at 2 times MIC concentration incubated for 24 hrs followed by re-plating on TSA plate for 18 to 22 hrs by serial dilution method relative to control", "assay_type": "functional", "in_short": "(§4)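 J774 murine macrophages in DMEM + 10% FBS, 37 °C, 5% CO2, infected with MRSA USA400 at MOI ~10:1 for 1 h. Washed with gentamicin 100 µg/mL to kill extracellular bacteria. […] Cells lysed with 0.1% Triton-X, serially diluted in PBS, plated on TSA for 18-22 h, CFU counted. One-way ANOVA with Dunnett's test.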"}, "[20]": {"tested_on": "Staphylococcus aureus", "assay": "as §3, with “assessed as log10 reduction in” for “assessed as reduction in”, “dilution method” for “dilution method relative to control”", "assay_type": "functional", "in_short": "as §4"}, "[21]": {"assay": "Cmax in Sprague-Dawley rat at 50 mg/kg, po administered via gavage measured after 90 mins by LC-MS/MS analysis", "assay_type": "ADME, organism-based", "design": "dose 50 mg/kg, route oral", "details": "in vivo", "in_short": "(§5)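 Three male naïve Sprague-Dawley rats received a single oral gavage dose of 50 mg/kg in 2% ethanol/48% PEG 400/50% water. Blood was collected into EDTA-K2 tubes over 12 h after dosing. Plasma was protein-precipitated with acetonitrile and compound concentration quantified by LC/MS/MS.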"}, "[22]": {"assay": "Tmax in Sprague-Dawley rat at 50 mg/kg, po administered via gavage measured over 12 hrs by LC-MS/MS analysis", "assay_type": "ADME, organism-based", "details": "in vivo", "in_short": "as §5"}, "[23]": {"assay": "Clearance in Sprague-Dawley rat at 50 mg/kg, po administered via gavage after 12 hrs by LC-MS/MS analysis", "assay_type": "ADME, organism-based", "details": "in vivo", "in_short": "as §5"}, "[24]": {"assay": "Volume of drug distribution in Sprague-Dawley rat at 50 mg/kg, po administered via gavage measured over 12 hrs by LC-MS/MS analysis", "assay_type": "ADME, organism-based", "details": "in vivo", "in_short": "as §5"}, "[25]": {"assay": "Half life in Sprague-Dawley rat at 50 mg/kg, po administered via gavage measured over 12 hrs by LC-MS/MS analysis", "assay_type": "ADME, organism-based", "details": "in vivo", "in_short": "as §5"}, "[26]": {"tested_on": "HaCaT", "assay": "Cytotoxicity against human HaCaT cells up to 64 ug/ml after 2 hrs by MTS assay", "assay_type": "cell-based"}, "[27]": {"tested_on": "Caco-2", "assay": "Cytotoxicity against human Caco2 cells up to 64 ug/ml after 2 hrs by MTS assay", "assay_type": "cell-based", "details": "caco-2, 2 h"}, "[28]": {"tested_on": "J774", "assay": "Cytotoxicity against mouse J774 cells after 24 hrs by MTS assay", "assay_type": "cell-based", "details": "j774, 24 h", "in_short": "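J774 murine macrophages were incubated with compound for 24 h, then given MTS reagent for 4 h. Absorbance was read at OD490.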"}},
  "data": [
    {"compound": "C/C(=N\\NC(=N)N)c1sc(-c2ccc(N3CCCC(C)C3)cc2)nc1C", "note": "(centres undefined)", "values": [
      {"measurement": "inhibition (INH)", "setting": "[1]", "result": 50, "unit": "%"},
      {"measurement": "MBC", "setting": "[2]", "result": 32, "unit": "µg/mL"},
      {"measurement": "MIC", "setting": "[3]", "result": 8, "unit": "µg/mL"},
      {"measurement": "MBC", "setting": "[4]", "result": 16, "unit": "µg/mL"},
      {"measurement": "MBC", "setting": "[5]", "result": 8, "unit": "µg/mL"},
      {"measurement": "MBC", "setting": "[6]", "result": 16, "unit": "µg/mL"},
      {"measurement": "MIC", "setting": "[7]", "result": 4, "unit": "µg/mL"},
      {"measurement": "MIC", "setting": "[8]", "result": 8, "unit": "µg/mL"},
      {"measurement": "MIC", "setting": "[9]", "result": 8, "unit": "µg/mL"},
      {"measurement": "Activity", "setting": "[10]", "result": "Non-Toxic"},
      {"measurement": "Activity", "setting": "[11]", "result": "Non-Toxic"},
      {"measurement": "MIC", "setting": "[12]", "result": 32, "unit": "µg/mL"},
      {"measurement": "MIC", "setting": "[13]", "result": 16, "unit": "µg/mL"},
      {"measurement": "MIC", "setting": "[14]", "result": "> 64", "unit": "µg/mL"},
      {"measurement": "MBC", "setting": "[15]", "result": 32, "unit": "µg/mL"},
      {"measurement": "MBC", "setting": "[16]", "result": 16, "unit": "µg/mL"},
      {"measurement": "MBC", "setting": "[17]", "result": "> 64", "unit": "µg/mL"},
      {"measurement": "MBC", "setting": "[18]", "result": "> 64", "unit": "µg/mL"}
    ]},
    {"compound": "C/C(=N\\NC(=N)N)c1sc(-c2ccc(N3CCCCC3)cc2)nc1C", "values": [
      {"measurement": "inhibition (INH)", "setting": "[1]", "result": 72, "unit": "%"},
      {"measurement": "inhibition (INH)", "setting": "[19]", "result": 93.2, "unit": "%"},
      {"measurement": "Activity", "setting": "[20]", "result": 1.18, "unit": "log10CFU/ml"},
      {"measurement": "MBC", "setting": "[2]", "result": 32, "unit": "µg/mL"},
      {"measurement": "MIC", "setting": "[3]", "result": 16, "unit": "µg/mL"},
      {"measurement": "MBC", "setting": "[4]", "result": 16, "unit": "µg/mL"},
      {"measurement": "MBC", "setting": "[5]", "result": 16, "unit": "µg/mL"},
      {"measurement": "MBC", "setting": "[6]", "result": 16, "unit": "µg/mL"},
      {"measurement": "MIC", "setting": "[7]", "result": 4, "unit": "µg/mL"},
      {"measurement": "MIC", "setting": "[8]", "result": 4, "unit": "µg/mL"},
      {"measurement": "MIC", "setting": "[9]", "result": 4, "unit": "µg/mL"},
      {"measurement": "Cmax", "setting": "[21]", "result": "9700 to 10000", "unit": "ng/mL"},
      {"measurement": "Tmax", "setting": "[22]", "result": 1.3, "unit": "h"},
      {"measurement": "CL/F", "setting": "[23]", "result": 12.7, "unit": "mL/min"},
      {"measurement": "Vd", "setting": "[24]", "result": 4.42, "unit": "L"},
      {"measurement": "half-life", "setting": "[25]", "result": 4, "unit": "h"},
      {"measurement": "Activity", "setting": "[26]", "result": "Non-Toxic"},
      {"measurement": "Activity", "setting": "[27]", "result": "Non-Toxic"},
      {"measurement": "MIC", "setting": "[12]", "result": 32, "unit": "µg/mL"},
      {"measurement": "MIC", "setting": "[13]", "result": 64, "unit": "µg/mL"},
      {"measurement": "MIC", "setting": "[14]", "result": "> 64", "unit": "µg/mL"},
      {"measurement": "MBC", "setting": "[15]", "result": 64, "unit": "µg/mL"},
      {"measurement": "MBC", "setting": "[16]", "result": 32, "unit": "µg/mL"},
      {"measurement": "MBC", "setting": "[17]", "result": "> 64", "unit": "µg/mL"},
      {"measurement": "MBC", "setting": "[18]", "result": "> 64", "unit": "µg/mL"},
      {"measurement": "Activity", "setting": "[28]", "result": "Non-Toxic"}
    ]}
  ]
}
